Results as given in ChEMBL document CHEMBL1914423, “New imidazo[2,1-b]thiazole derivatives: synthesis, in vitro anticancer evaluation, and in silico studies” (Eur J Med Chem, 2011).

Legend:
Assay type in all cases: functional
[1] = system: HL-60(TB); test: Anticancer activity against human HL-60(TB) cells after 48 hrs by SRB assay; details: HL-60, 48 h
Method in brief: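 NCI-60 five-dose screen. Cells grown in RPMI 1640 with 5% FBS and 2 mM L-glutamine, seeded at 5000–40,000 cells/well, and held 24 h at 37 °C and 5% CO₂ before drug. DMSO stocks were diluted into five concentrations (10-fold or ½-log steps). Settled suspension cells were fixed with cold TCA, SRB-stained, and read at 515 nm. […] was taken where [(Ti−Tz)/(C−Tz)]×100 = 50.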

[2] = system: K562; test: Anticancer activity against human K562 cells after 48 hrs by SRB assay; details: K562, 48 h
Method in brief: (§1)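 NCI five-dose screen. Cells in RPMI 1640 with 5% FBS and 2 mM L-glutamine, seeded at 5000–40,000 cells/well according to doubling time, then pre-incubated 24 h at 37 °C in 5% CO2. Drugs dissolved in DMSO, five concentrations by 10-fold or 1/2-log dilution. Cells fixed with TCA, SRB-stained, A515 read. IC50 solved from [(Ti−Tz)/(C−Tz)]×100 = 50.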

[3] = system: RPMI-8226; test: Anticancer activity against human RPMI8226 cells after 48 hrs by SRB assay; details: RPMI-8226, 48 h
[4] = system: SR; test: Anticancer activity against human SR cells after 48 hrs by SRB assay
Method in brief: (§2)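 NCI-60 five-dose mode: cells in RPMI 1640 with 5% FBS and 2 mM glutamine, plated at 5000–40,000 cells/well, and preincubated 24 h, with time-zero plates TCA-fixed. Drug given at five concentrations (10-fold or ½-log serial dilutions). Cold TCA fixation 60 min at 4 °C, SRB stain, Tris solubilization, A515. IC50 taken where [(Ti−Tz)/(C−Tz)]×100 = 50.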

[5] = system: EKVX; test: Anticancer activity against human EKVX cells after 48 hrs by SRB assay; method in brief: as §1
[6] = system: HOP-62; test: Anticancer activity against human HOP62 cells after 48 hrs by SRB assay; details: HOP-62, 48 h; method in brief: as §1
[7] = system: HOP-92; test: Anticancer activity against human HOP92 cells after 48 hrs by SRB assay; details: HOP-92, 48 h; method in brief: as §1
[8] = system: NCI-H23; test: Anticancer activity against human NCI-H23 cells after 48 hrs by SRB assay; details: NCI-H23, 48 h
[9] = system: NCI-H522; test: Anticancer activity against human NCI-H522 cells after 48 hrs by SRB assay; details: NCI-H522, 48 h
[10] = system: COLO 205; test: Anticancer activity against human COLO205 cells after 48 hrs by SRB assay; details: COLO 205, 48 h; method in brief: as §1
[11] = system: HCT-116; test: Anticancer activity against human HCT116 cells after 48 hrs by SRB assay; details: HCT-116, 48 h; method in brief: as §1
[12] = system: HT-29; test: Anticancer activity against human HT-29 cells after 48 hrs by SRB assay; details: HT-29, 48 h; method in brief: as §1
[13] = system: SF-268; test: Anticancer activity against human SF268 cells after 48 hrs by SRB assay; details: SF-268, 48 h
[14] = system: SF-539; test: Anticancer activity against human SF539 cells after 48 hrs by SRB assay; details: SF-539, 48 h
[15] = system: U-251; test: Anticancer activity against human U251 cells after 48 hrs by SRB assay; details: U-251, 48 h; method in brief: as §2
[16] = system: LOX IMVI; test: Anticancer activity against human LOXIMVI cells after 48 hrs by SRB assay; method in brief: as §1
[17] = system: Malme-3M; test: Anticancer activity against human MALME-3M cells after 48 hrs by SRB assay; method in brief: as §1
[18] = system: MDA-MB-435; test: Anticancer activity against human MDA-MB-435 cells after 48 hrs by SRB assay; details: MDA-MB-435, 48 h; method in brief: as §1
[19] = system: SK-MEL-2; test: Anticancer activity against human SK-MEL-2 cells after 48 hrs by SRB assay; details: SK-MEL-2, 48 h
[20] = system: SK-MEL-5; test: Anticancer activity against human SK-MEL-5 cells after 48 hrs by SRB assay; details: SK-MEL-5, 48 h
[21] = system: OVCAR-4; test: Anticancer activity against human OVCAR4 cells after 48 hrs by SRB assay; details: OVCAR-4, 48 h
[22] = system: OVCAR-5; test: Anticancer activity against human OVCAR5 cells after 48 hrs by SRB assay; details: OVCAR-5, 48 h
[23] = system: NCI/ADR-RES; test: Anticancer activity against human NCI/ADR-RES cells after 48 hrs by SRB assay
[24] = system: CAKI-1; test: Anticancer activity against human Caki1 cells after 48 hrs by SRB assay; details: CAKI-1, 48 h; method in brief: as §1
[25] = system: RXF 393; test: Anticancer activity against human RXF393 cells after 48 hrs by SRB assay; details: RXF 393, 48 h
[26] = system: T47D; test: Anticancer activity against human T47D cells after 48 hrs by SRB assay; method in brief: as §2
[27] = system: MDA-MB-468; test: Anticancer activity against human MDA-MB-468 cells after 48 hrs by SRB assay; details: MDA-MB-468, 48 h
[28] = read-out: LC50 (the source's name)

COc1cccc(-c2nc3sccn3c2-c2ccnc(NCCNC(=O)Nc3cccc(C(F)(F)F)c3)n2)c1
GI50 [1]: 2.92 µM | LC50 [1]: > 100 µM | TGI [1]: 7.43 µM | GI50 [2]: 3.48 µM | TGI [2]: > 100 µM | CC50 [2, 28]: > 100 µM | GI50 [3]: 1.92 µM | LC50 [3]: > 100 µM | TGI [3]: 5.11 µM | GI50 [4]: 3.75 µM | TGI [4]: 29.7 µM | CC50 [4, 28]: > 100 µM | GI50 [5]: 3.55 µM | LC50 [5]: > 100 µM | TGI [5]: 59.6 µM | GI50 [6]: 6.71 µM | LC50 (concentration killing 50% of starting cells) [6]: > 100 µM | TGI [6]: 42.4 µM | GI50 [7]: 0.853 µM | TGI [7]: 9.47 µM | CC50 [7, 28]: > 100 µM | GI50 [8]: 3.42 µM | LC50 (50% lethal concentration) [8]: > 100 µM | TGI [8]: 76.9 µM | GI50 [9]: 2.67 µM | TGI [9]: 8.51 µM | CC50 [9, 28]: 86.5 µM | GI50 [10]: 5.37 µM | TGI [10]: 19.2 µM | CC50 [10, 28]: 58 µM | GI50 [11]: 3.45 µM | TGI [11]: 11.6 µM | CC50 [11, 28]: > 100 µM | GI50 [12]: 3.33 µM | TGI [12]: 14 µM | CC50 [12, 28]: > 100 µM | GI50 [13]: 4.59 µM | TGI [13]: 43.4 µM | CC50 [13, 28]: > 100 µM | GI50 [14]: 3.83 µM | TGI [14]: 17.1 µM | CC50 [14, 28]: 56.5 µM | GI50 [15]: 3.95 µM | TGI [15]: 19.8 µM | CC50 [15, 28]: > 100 µM | GI50 [16]: 4.11 µM | TGI [16]: > 100 µM | CC50 [16, 28]: > 100 µM | GI50 [17]: 3.86 µM | TGI [17]: 26.8 µM | CC50 [17, 28]: > 100 µM | GI50 [18]: 2.95 µM | TGI [18]: 12.3 µM | CC50 [18, 28]: > 100 µM | GI50 [19]: 2.03 µM | TGI [19]: 4.46 µM | CC50 [19, 28]: 9.78 µM | GI50 [20]: 4.27 µM | TGI [20]: 15.9 µM | CC50 [20, 28]: 40.6 µM | GI50 [21]: 3.78 µM | TGI [21]: 34.1 µM | CC50 [21, 28]: > 100 µM | GI50 [22]: 6.37 µM | TGI [22]: 52.2 µM | CC50 [22, 28]: > 100 µM | GI50 [23]: 3.45 µM | TGI [23]: > 100 µM | CC50 [23, 28]: > 100 µM | GI50 [24]: 3.5 µM | TGI [24]: 10.3 µM | CC50 [24, 28]: > 100 µM | GI50 [25]: 1.77 µM | TGI [25]: 3.65 µM | CC50 [25, 28]: 7.49 µM | GI50 [26]: 3.77 µM | TGI [26]: 13.8 µM | CC50 [26, 28]: 61 µM | GI50 [27]: 2.63 µM | TGI [27]: 10.4 µM | CC50 [27, 28]: > 100 µM
